# Measurements taken from paper PMC4539048 (Science translational medicine, 2015).
# How the values were obtained:
# P. falciparum 3D7 [1] = assay: Blood-stage phenotype and development by microscopy; type: cell-based; details: 10xEC50, 48 h
# Outline: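 Giemsa-stained smears were scored by microscopy, at least 200 cells per condition, for stage arrest and morphology. Standard antimalarials served as controls.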
# [2] = test system: G6PD-deficient human red blood cells; type: in vivo, NOD-SCID mice; details: blood type A- G6PD-deficient human red blood cells
# [3] = test system: P. falciparum NF54 liver-stage parasites; details: historical data using the same donor; cited from earlier work
# [4] = molecular target: P. falciparum DHODH (PfDHODH) (Plasmodium falciparum, UniProt Q08210); type: biochemical; details: for IC50, P. falciparum DHODH: mean of 3 technical replicates, 95% confidence interval in parentheses
# P. falciparum DHODH (PfDHODH), sequence (Q08210 24-569): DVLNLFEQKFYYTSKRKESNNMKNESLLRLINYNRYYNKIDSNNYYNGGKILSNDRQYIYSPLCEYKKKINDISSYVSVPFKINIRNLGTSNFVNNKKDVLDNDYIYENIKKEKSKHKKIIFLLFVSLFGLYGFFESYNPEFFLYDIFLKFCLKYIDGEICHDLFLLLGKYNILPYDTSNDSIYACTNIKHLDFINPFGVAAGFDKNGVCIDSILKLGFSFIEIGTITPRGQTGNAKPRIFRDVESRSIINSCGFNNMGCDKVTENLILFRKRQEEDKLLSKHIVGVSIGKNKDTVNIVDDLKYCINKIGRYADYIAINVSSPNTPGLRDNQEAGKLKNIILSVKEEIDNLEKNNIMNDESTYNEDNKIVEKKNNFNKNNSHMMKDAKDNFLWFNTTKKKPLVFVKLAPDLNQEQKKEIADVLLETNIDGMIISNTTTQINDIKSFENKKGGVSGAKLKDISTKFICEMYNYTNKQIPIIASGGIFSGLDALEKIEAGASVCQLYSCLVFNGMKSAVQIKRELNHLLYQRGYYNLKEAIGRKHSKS
# P. vivax DHODH (PvDHODH) = P. vivax DHODH (PvDHODH) (Plasmodium vivax, UniProt A5K1N1); assay: DHODH inhibition, DCIP spectrophotometric assay; type: biochemical; details: mean of 3 technical replicates, 95% confidence interval in parentheses
# human DHODH = human DHODH (Homo sapiens, UniProt Q02127); assay: DHODH inhibition, DCIP spectrophotometric assay; type: biochemical; details: mean of 3 technical replicates, 95% confidence interval in parentheses
# human DHODH, sequence (Q02127 whole entry): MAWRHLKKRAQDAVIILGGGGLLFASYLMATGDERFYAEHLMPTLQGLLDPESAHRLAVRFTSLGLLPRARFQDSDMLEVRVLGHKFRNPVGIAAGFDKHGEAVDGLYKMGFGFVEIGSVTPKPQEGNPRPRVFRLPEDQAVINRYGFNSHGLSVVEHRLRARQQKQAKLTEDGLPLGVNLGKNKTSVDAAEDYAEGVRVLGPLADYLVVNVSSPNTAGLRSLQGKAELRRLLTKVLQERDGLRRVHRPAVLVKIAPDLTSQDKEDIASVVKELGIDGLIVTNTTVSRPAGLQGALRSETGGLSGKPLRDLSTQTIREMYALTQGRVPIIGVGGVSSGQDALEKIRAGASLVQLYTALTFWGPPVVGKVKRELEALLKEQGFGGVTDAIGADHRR
# mouse DHODH = mouse DHODH (Mus musculus, UniProt O35435); assay: DHODH inhibition, DCIP spectrophotometric assay; type: biochemical; details: mean of 3 technical replicates, 95% confidence interval in parentheses
# mouse DHODH, sequence (O35435 whole entry): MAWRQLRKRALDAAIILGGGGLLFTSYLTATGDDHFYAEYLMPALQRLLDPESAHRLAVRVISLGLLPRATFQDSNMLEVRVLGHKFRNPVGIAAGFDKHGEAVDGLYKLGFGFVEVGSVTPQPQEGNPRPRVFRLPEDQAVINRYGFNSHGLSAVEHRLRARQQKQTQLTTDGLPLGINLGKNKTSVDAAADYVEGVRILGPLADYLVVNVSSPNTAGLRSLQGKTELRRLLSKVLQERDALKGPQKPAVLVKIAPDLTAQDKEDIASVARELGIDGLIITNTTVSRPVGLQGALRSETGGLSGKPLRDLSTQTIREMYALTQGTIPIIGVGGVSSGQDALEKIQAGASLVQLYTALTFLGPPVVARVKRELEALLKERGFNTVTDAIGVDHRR
# rat DHODH = rat DHODH (Rattus norvegicus, UniProt Q63707); assay: DHODH inhibition, DCIP spectrophotometric assay; type: biochemical; details: mean of 3 technical replicates, 95% confidence interval in parentheses
# rat DHODH, sequence (Q63707 whole entry): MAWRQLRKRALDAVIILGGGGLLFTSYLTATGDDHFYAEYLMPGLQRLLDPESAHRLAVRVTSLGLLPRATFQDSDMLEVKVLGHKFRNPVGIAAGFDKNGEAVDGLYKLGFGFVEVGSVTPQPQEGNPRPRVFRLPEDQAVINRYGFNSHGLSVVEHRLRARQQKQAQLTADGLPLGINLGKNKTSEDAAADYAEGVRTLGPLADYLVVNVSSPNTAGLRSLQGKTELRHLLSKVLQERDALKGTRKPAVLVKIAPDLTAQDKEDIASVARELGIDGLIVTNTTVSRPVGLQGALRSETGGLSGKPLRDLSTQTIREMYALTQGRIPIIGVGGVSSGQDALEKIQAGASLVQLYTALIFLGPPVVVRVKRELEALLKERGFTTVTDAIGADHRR
# dog DHODH = dog DHODH (Canis lupus familiaris, UniProt A0A8I3MWX2); assay: DHODH inhibition, DCIP spectrophotometric assay; type: biochemical; details: mean of 3 technical replicates, 95% confidence interval in parentheses
# dog DHODH, sequence (A0A8I3MWX2 1-406): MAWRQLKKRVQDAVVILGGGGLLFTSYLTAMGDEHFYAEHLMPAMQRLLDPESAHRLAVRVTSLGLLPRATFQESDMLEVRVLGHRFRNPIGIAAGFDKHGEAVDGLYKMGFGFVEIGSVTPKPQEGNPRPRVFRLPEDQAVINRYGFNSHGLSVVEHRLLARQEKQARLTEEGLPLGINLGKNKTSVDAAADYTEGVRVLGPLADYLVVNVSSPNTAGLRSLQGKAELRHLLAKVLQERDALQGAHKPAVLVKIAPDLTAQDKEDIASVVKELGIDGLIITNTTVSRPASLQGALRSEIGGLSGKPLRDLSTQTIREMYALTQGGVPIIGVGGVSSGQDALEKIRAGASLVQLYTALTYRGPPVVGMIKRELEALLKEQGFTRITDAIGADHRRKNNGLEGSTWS
# rabbit DHODH = rabbit DHODH (Oryctolagus cuniculus, UniProt G1SWF3); assay: DHODH inhibition, DCIP spectrophotometric assay; type: biochemical; details: mean of 3 technical replicates
# rabbit DHODH, sequence (G1SWF3 1-395): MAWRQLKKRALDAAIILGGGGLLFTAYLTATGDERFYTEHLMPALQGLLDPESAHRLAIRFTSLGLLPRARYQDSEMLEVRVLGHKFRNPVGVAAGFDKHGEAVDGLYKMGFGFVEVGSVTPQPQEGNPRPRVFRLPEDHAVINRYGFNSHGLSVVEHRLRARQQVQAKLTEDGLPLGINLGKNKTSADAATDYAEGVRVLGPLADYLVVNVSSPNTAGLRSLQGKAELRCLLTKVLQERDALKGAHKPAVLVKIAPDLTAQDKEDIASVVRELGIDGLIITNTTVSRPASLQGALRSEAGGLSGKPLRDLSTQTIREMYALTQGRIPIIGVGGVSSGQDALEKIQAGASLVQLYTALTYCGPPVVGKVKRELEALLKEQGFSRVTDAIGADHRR
# P. falciparum 3D7 [5] = assay: In vitro P. falciparum 3D7 growth inhibition; type: cell-based; details: for P. falciparum 3D7 growth inhibition EC50: 0.5% Albumax-II medium, 95% confidence intervals in parenthesis
# Outline: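 SYBR-green growth assay on P. falciparum 3D7 and drug-resistant lines, including chloroquine- and pyrimethamine-resistant parasites, cultured in RPMI-1640 with 0.5% Albumax-II. At least triplicate data per concentration. EC50 from the log(inhibitor) vs response variable-slope (four-parameter) fit by nonlinear least squares, reported with 95% confidence intervals of the fit.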
# [6] = Metabolite identification and profiling in pooled plasma; type: in vivo; details: all species, mass spectrometry peak area ratios, single dose of DSM265
# Outline: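 Pooled plasma from single-dose PK studies in mice, rabbits, monkeys and dogs was profiled by mass spectrometry. Metabolites were identified, and the main oxidative metabolite's structure was confirmed by synthesis. Each metabolite's exposure was estimated as a share of parent AUC from peak area ratios.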
# P. falciparum Dd2 [7] = details: Dd2, same 3xEC50 protocol; cited from earlier work
# [8] = test system: P. falciparum Dd2 and resistant clones; assay: microbe, parasite or virus in culture; type: cell-based; details: isolates derived from Dd2 and K1
# P. falciparum Dd2 [9] = type: cell-based
# P. falciparum HB3 = assay: In vitro selection of resistant parasites, HB3; type: cell-based; details: HB3 strain
# [10] = test system: Salmonella typhimurium-E. coli; assay: 5-strain bacterial reverse mutation assay
compound,measurement,setting,value
CCc1nc(N)nc(N)c1-c1ccc(Cl)cc1 [pyrimethamine],blood-stage phenotype after treatment,P. falciparum 3D7 [1],arrested as mature trophozoites
COc1cc(NC(C)CCCN)c2ncccc2c1 (centres unmarked) [primaquine],hemolytic toxicity,[2],substantial loss in human RBCs
same,EC50 on hepatocyte infection rate (EEF count),[3],0.20 (0.059 – 0.71) μg/mL
same,Liver-stage schizont EC50 (EEF diameter/size),[3],0.15 µg/mL
"CC(F)(F)c1nc2nc(CO)cc(Nc3ccc(S(F)(F)(F)(F)F)cc3)n2n1 [DSM450, (2-(1,1-difluoroethyl)-7-((4-(pentafluoro-l^6-sulfanyl)phenyl)amino)-[1,2,4]triazolo[1,5-a]pyrimidin-5-yl)methanol]",fold less potent than DSM265 as a PfDHODH inhibitor,[4],3 fold
same,"IC50, P. falciparum DHODH",[4],0.032 (0.026 – 0.040) μg/mL
same,"IC50, P. vivax DHODH",P. vivax DHODH (PvDHODH),0.11 (0.081 – 0.15) μg/mL
same,"IC50, Human DHODH",human DHODH,>43 µg/mL
same,"IC50, Mouse DHODH",mouse DHODH,4.5 (3.1 – 6.9) μg/mL
same,"IC50, Rat DHODH",rat DHODH,1.6 (1.2 – 2.0) μg/mL
same,"IC50, Dog DHODH",dog DHODH,25 (21 – 29) μg/mL
same,"IC50, Rabbit DHODH",rabbit DHODH,>43 µg/mL
same,fold less active than DSM265 against P. falciparum 3D7 parasites,P. falciparum 3D7 [5],43 fold
same,P. falciparum 3D7 growth inhibition EC50,P. falciparum 3D7 [5],0.079 (0.042 – 0.15) μg/mL
same,plasma metabolite exposure as share of the parent AUC,[6],4–27%
"Cc1cc(Nc2ccc(S(F)(F)(F)(F)F)c(F)c2)n2nc(C(C)(F)F)nc2n1 [DSM430, 2-(1,1-difluoroethyl)-N-(3-fluoro-4-(pentafluoro-l^6-sulfanyl)phenyl)-5-methyl-[1,2,4]triazolo[1,5-a]pyrimidin-7-amine]","IC50, P. falciparum DHODH",[4],0.010 (0.0079 – 0.014) μg/mL
same,"IC50, Human DHODH",human DHODH,3.7 (2.6 – 4.8) μg/mL
same,"IC50, Mouse DHODH",mouse DHODH,0.10 (0.082 – 0.12) μg/mL
same,"IC50, Rat DHODH",rat DHODH,0.082 (0.069 – 0.099) μg/mL
same,"IC50, Dog DHODH",dog DHODH,0.56 (0.48 – 0.65) μg/mL
same,P. falciparum 3D7 growth inhibition EC50,P. falciparum 3D7 [5],0.0002 (0.00011 – 0.00056) μg/mL
CCN(CC)CCCC(C)Nc1ccnc2cc(Cl)ccc12 (centres unmarked) [chloroquine],minimum inoculum for resistance (MIR),P. falciparum Dd2 [7],10^8
C[C@@H]1CC[C@H]2[C@@H](C)C(=O)O[C@@H]3O[C@@]4(C)CC[C@@H]1[C@]32OO4 [artemisinin],blood-stage phenotype after treatment,P. falciparum 3D7 [1],pyknotic
same,sensitivity of DSM265-resistant isolates to the drug,[8],fully sensitive
O=C1C(O)=C([C@H]2CC[C@H](c3ccc(Cl)cc3)CC2)C(=O)c2ccccc21 [atovaquone],drug concentration required to suppress emergence of resistant parasites,"P. falciparum Dd2 [9]; Dd2, inoculum 2×10^7 parasites",33 xEC50
same,EC50 increase of resistant Dd2 parasites over wild-type,P. falciparum Dd2 [9]; parasites selected with the same drug,10 fold
same,outcome of resistance selection,P. falciparum HB3,resistant HB3 parasites could be obtained
same,sensitivity of DSM265-resistant isolates to the drug,[8],fully sensitive
Nc1ccc(S(F)(F)(F)(F)F)cc1 [SF5-aniline],mutagenic activity (Ames test),[10],non-mutagenic
